Laboratory results published in ChEMBL document CHEMBL4152323, “N-(1,3,4-oxadiazol-2-yl)benzamide analogs, bacteriostatic agents against methicillin- and vancomycin-resistant bacteria” (Eur J Med Chem, 2018).
In brackets after ≈: the same amount, converted by molar mass. Activity calls are given as the source filed them. The rule behind the calls is not given here.

Tests used:
[1] = test system: Staphylococcus aureus; assay: Bactericidal activity against methicillin-resistant Staphylococcus aureus USA300 NRS384 clinical isolate preincubated for 20 hrs followed by TSA plating and measured after 18 hrs; format: functional
[2] = test system: Escherichia coli; assay: Bacteriostatic activity against Escherichia coli BW25113 after 20 hrs by broth microdilution method; format: functional; conditions: BW25113, 20 h
Procedure, shortened: (§1)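 MIC by broth microdilution across 128 to 1 μg/mL in 96-well plates, 37 °C for at least 20 h. MIC is the lowest concentration with no visible growth.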

[3] = test system: Klebsiella pneumoniae; assay: Bacteriostatic activity against Klebsiella pneumoniae BAA 1706 after 20 hrs by broth microdilution method; format: functional; conditions: BAA 1706, 20 h; procedure, shortened: as §1
[4] = test system: Pseudomonas aeruginosa; assay: Bacteriostatic activity against Pseudomonas aeruginosa ATCC 15442 after 20 hrs by broth microdilution method; format: functional; conditions: ATCC 15442, 20 h; procedure, shortened: as §1
[5] = test system: Enterococcus faecalis; assay: Bacteriostatic activity against Enterococcus faecalis ATCC 29212 after 20 hrs by broth microdilution method; format: functional; conditions: ATCC 29212, 20 h
Procedure, shortened: (§2)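 Broth microdilution MIC over 128 to 1 μg/mL, run alongside methicillin, linezolid and vancomycin. MIC taken as the lowest concentration with no visible growth.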

[6] = test system: Staphylococcus aureus; assay: Bacteriostatic activity against methicillin-resistant Staphylococcus aureus USA300 NRS384 clinical isolate after 20 hrs by broth microdilution method; format: functional; conditions: USA300 NRS384, 20 h; procedure, shortened: as §2
[7] = test system: Staphylococcus aureus; assay: Bacteriostatic activity against methicillin-resistant Staphylococcus aureus USA700 NRS386 clinical isolate after 20 hrs by broth microdilution method; format: functional; conditions: USA700 NRS386, 20 h; procedure, shortened: as §2
[8] = test system: Enterococcus faecium; assay: Bacteriostatic activity against vancomycin-resistant Enterococcus faecium ATCC 700221 clinical isolate after 20 hrs by broth microdilution method; format: functional; conditions: ATCC 700221, 20 h
Procedure, shortened: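 Broth microdilution MIC over 128 to 1 μg/mL in Brain Heart Infusion broth, 37 °C for at least 20 h. MIC taken as the lowest concentration with no visible growth.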

[9] = test system: Staphylococcus aureus; assay: Bactericidal activity against vancomycin-intermediate Staphylococcus aureus NRS1 clinical isolate preincubated for 20 hrs followed by TSA plating and measured after 18 hrs; format: functional
[10] = test system: J774; assay: Cytotoxicity against mouse J774 cells assessed as decrease in cell viability up to 128 ug/ml after 24 hrs by MTS assay; format: cell-based; conditions: j774, 24 h
[11] = test system: Staphylococcus aureus; assay: Ratio of MIC for methicillin-resistant Staphylococcus aureus USA400 NRS123 measured after 10th to 14th passage to MIC for methicillin-resistant Staphylococcus aureus USA400 NRS123 measured prior 10th to 14th passage; format: functional
Procedure, shortened: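 MRSA USA400 (NRS123) passaged serially, once a day, over 14 passages in two weeks. Broth microdilution MIC of test agent and ciprofloxacin measured after each passage. A four-fold MIC shift taken as resistance.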

[12] = test system: Staphylococcus aureus; assay: Bacteriostatic activity against Staphylococcus aureus ATCC 25923 after 20 hrs by broth microdilution method; format: functional; conditions: ATCC 25923, 20 h; procedure, shortened: as §2
[13] = test system: Enterococcus faecalis; assay: Potency index, ratio of vancomycin MIC to test compound MIC for vancomycin-resistant Enterococcus faecalis ATCC 51575
[14] = Ratio of non toxic concentration for human Caco2 cells to MIC for methicillin-resistant Staphylococcus aureus ATCC 33592; format: toxicity; conditions: Caco-2 cells
[15] = test system: Escherichia coli; assay: Bacteriostatic activity against AcrAB-tolC deficient Escherichia coli JW5503-1 after 20 hrs by broth microdilution method; format: functional; conditions: JW5503-1, 20 h; procedure, shortened: as §1
[16] = test system: Staphylococcus aureus; assay: Bactericidal activity against vancomycin-resistant Staphylococcus aureus VRS12 clinical isolate preincubated for 20 hrs followed by TSA plating and measured after 18 hrs; format: functional
[17] = test system: Staphylococcus aureus; assay: Bacteriostatic activity against methicillin-resistant Staphylococcus aureus USA500 NRS385 clinical isolate after 20 hrs by broth microdilution method; format: functional; conditions: USA500 NRS385, 20 h; procedure, shortened: as §2
[18] = test system: Staphylococcus aureus; assay: Bacteriostatic activity against methicillin-resistant Staphylococcus aureus NRS119 clinical isolate after 20 hrs by broth microdilution method; format: functional; conditions: NRS119, 20 h; procedure, shortened: as §2
[19] = test system: Staphylococcus aureus; assay: Potency index, ratio of methicillin MIC to test compound MIC for methicillin-resistant Staphylococcus aureus ATCC 33592; format: functional
[20] = test system: Staphylococcus aureus; assay: Bacteriostatic activity against methicillin-resistant Staphylococcus aureus USA400 NRS123 measured over 14 days by broth microdilution method
[21] = test system: Staphylococcus aureus; assay: Bactericidal activity against methicillin-resistant Staphylococcus aureus USA400 NRS123 clinical isolate preincubated for 20 hrs followed by TSA plating and measured after 18 hrs; format: functional
[22] = test system: Staphylococcus aureus; assay: Bacteriostatic activity against methicillin-resistant Staphylococcus aureus USA400 NRS123 clinical isolate after 20 hrs by broth microdilution method; format: functional; conditions: USA400 NRS123, 20 h; procedure, shortened: as §2
[23] = test system: Staphylococcus aureus; assay: Bacteriostatic activity against vancomycin-resistant Staphylococcus aureus VRS12 clinical isolate after 20 hrs by broth microdilution method; format: functional; conditions: VRS12, 20 h; procedure, shortened: as §2
[24] = test system: Staphylococcus aureus; assay: Bactericidal activity against methicillin-resistant Staphylococcus aureus USA800 NRS387 clinical isolate preincubated for 20 hrs followed by TSA plating and measured after 18 hrs; format: functional
[25] = test system: Caco-2; assay: Cytotoxicity against human Caco2 cells assessed as decrease in cell viability up to 128 ug/ml after 24 hrs by MTS assay; format: cell-based; conditions: caco-2, 24 h
Procedure, shortened: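 Caco-2 cells were grown in DMEM with 20% FBS, 1X non-essential amino acids and penicillin-streptomycin at 37 °C, 5% CO2. Viability is % of DMSO-treated cells.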

[26] = test system: Staphylococcus aureus; assay: Antibacterial activity against methicillin-resistant Staphylococcus aureus USA300 at 12 ug/ml preincubated for 24 hrs followed by agar plating and measured after 18 to 20 hrs by time-kill assay relative to control; format: functional
[27] = Ratio of non toxic concentration for mouse J774 cells to MIC for methicillin-resistant Staphylococcus aureus ATCC 33592; format: toxicity
[28] = test system: Staphylococcus aureus; assay: Bactericidal activity against methicillin-resistant Staphylococcus aureus NRS119 clinical isolate preincubated for 20 hrs followed by TSA plating and measured after 18 hrs; format: functional
[29] = test system: Enterococcus faecalis; assay: Bacteriostatic activity against vancomycin-resistant Enterococcus faecalis ATCC 51575 after 20 hrs by broth microdilution method; format: functional; conditions: ATCC 51575, 20 h; procedure, shortened: as §2
[30] = test system: Staphylococcus aureus; assay: Antibacterial activity against methicillin-resistant Staphylococcus aureus USA300 in BALB/c mouse wound infection model assessed as reduction in bacterial burden in wound at 2% administered topically bid for 5 days relative to control; format: functional; parameters: scale not given: the % may be the effect or the level left
Procedure, shortened: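 Female BALB/c mice, eight weeks old, n = 5 per group, injected intradermally with 40 μL of 1.32×10^9 CFU/mL MRSA USA300. Once an abscess or open wound formed, it was treated topically twice daily for five days with 2% agent in petroleum jelly, with vehicle as control. Wound tissue excised 12 h after the last dose, homogenized in PBS, diluted and plated on mannitol salt agar for 16 h or more at 37 °C. CFU reduction calculated against vehicle.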

[31] = test system: Enterococcus faecium; assay: Bactericidal activity against vancomycin-resistant Enterococcus faecium ATCC 700221 clinical isolate preincubated for 20 hrs followed by TSA plating and measured after 18 hrs; format: functional
Procedure, shortened: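 MBC: 4 μL from wells with no growth in the MIC plate (Brain Heart Infusion broth, 37 °C, at least 20 h) spotted onto Tryptic Soy Agar. Read after at least 18 h at 37 °C.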

[32] = test system: Staphylococcus aureus; assay: Bactericidal activity against methicillin-resistant Staphylococcus aureus USA500 NRS385 clinical isolate preincubated for 20 hrs followed by TSA plating and measured after 18 hrs; format: functional
[33] = test system: Staphylococcus aureus; assay: Antibacterial activity against Staphylococcus aureus assessed as growth inhibition at 16 ug/ml after 24 hrs; format: functional, organism-based
Procedure, shortened: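 S. aureus grown in Mueller Hinton Broth to early exponential phase, then exposed to compound (16 μg/mL; DMSO stocks 10 mg/mL) or DMSO in duplicate, 37 °C for 24 h. OD600 read; percent normalized OD600 = (X − media blank)/(DMSO control − media blank) × 100.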

[34] = test system: Listeria monocytogenes; assay: Bacteriostatic activity against Listeria monocytogenes ATCC 19115 after 20 hrs by broth microdilution method; format: functional; conditions: ATCC 19115, 20 h; procedure, shortened: as §1
[35] = test system: Staphylococcus aureus; assay: Bacteriostatic activity against vancomycin-intermediate Staphylococcus aureus NRS1 clinical isolate after 20 hrs by broth microdilution method; format: functional; conditions: NRS1, 20 h; procedure, shortened: as §2
[36] = test system: Staphylococcus aureus; assay: Bacteriostatic activity against methicillin-resistant Staphylococcus aureus ATCC 33592 after 20 hrs by broth microdilution method; format: functional; conditions: ATCC 33592, 20 h; procedure, shortened: as §2
[37] = test system: Acinetobacter baumannii; assay: Bacteriostatic activity against Acinetobacter baumannii ATCC 19606 after 20 hrs by broth microdilution method; format: functional; conditions: ATCC 19606 = CIP 70.34 = JCM 6841, 20 h; procedure, shortened: as §1
[38] = test system: Staphylococcus aureus; assay: Bacteriostatic activity against methicillin-resistant Staphylococcus aureus USA800 NRS387 clinical isolate after 20 hrs by broth microdilution method; format: functional; conditions: USA800 NRS387, 20 h; procedure, shortened: as §2
[39] = test system: Staphylococcus aureus; assay: Bactericidal activity against methicillin-resistant Staphylococcus aureus USA700 NRS386 clinical isolate preincubated for 20 hrs followed by TSA plating and measured after 18 hrs; format: functional
[40] = test system: Staphylococcus aureus; assay: Antibacterial activity against methicillin-resistant Staphylococcus aureus USA300 at 6 ug/ml preincubated up to12 hrs followed by agar plating and measured after 18 to 20 hrs by time-kill assay; format: functional, organism-based

SMILES | MBC [1] | MIC [5] | MIC [6] | MIC [7] | MIC [8] | MBC [9] | MIC [12] | MBC [16] | MIC [17] | MIC [18] | MBC [21] | MIC [22] | MIC [23] | MBC [24] | MBC [28] | MIC [29] | MBC [31] | MBC [32] | MIC [34] | MIC [36] | further results
C[C@@H]1C[C@H](C)CN(S(=O)(=O)c2ccc(C(=O)Nc3nnc(-c4cccs4)o3)cc2)C1 (mixture of isomers) | > 128 µg/mL | 4 µg/mL | 2 µg/mL | 2 µg/mL | 2 µg/mL | > 128 µg/mL | 2 to 4 µg/mL | > 128 µg/mL | 2 µg/mL | 2 µg/mL | > 128 µg/mL | 2 µg/mL | 2 µg/mL | > 128 µg/mL | > 128 µg/mL | 4 µg/mL | 128 µg/mL | > 128 µg/mL | 4 µg/mL | 2 to 4 µg/mL | MIC [2]: > 128 µg/mL; MIC [3]: > 128 µg/mL; MIC [4]: > 128 µg/mL; Activity [10]: Non-Toxic; Ratio [11]: 1; Ratio [13]: >32; selectivity ratio [14]: 63; MIC [15]: 2 µg/mL; Ratio [19]: > 64; Activity [20]: Active; Activity [25]: Non-Toxic; Activity [26]: 2.01 deltalog10CFU/ml; selectivity ratio [27]: 63; Activity [30]: 72.41%; growth inhibition (GI) [33]: Active; MIC [35]: 2 µg/mL; MIC [37]: 128 µg/mL; MIC [38]: 2 µg/mL; MBC [39]: > 128 µg/mL
CN[C@H](CC(C)C)C(=O)N[C@H]1C(=O)N[C@@H](CC(N)=O)C(=O)N[C@H]2C(=O)N[C@H]3C(=O)N[C@H](C(=O)N[C@H](C(=O)O)c4cc(O)cc(O)c4-c4cc3ccc4O)[C@H](O)c3ccc(c(Cl)c3)Oc3cc2cc(c3O[C@@H]2O[C@H](CO)[C@@H](O)[C@H](O)[C@H]2O[C@H]2C[C@](C)(N)[C@H](O)[C@H](C)O2)Oc2ccc(cc2Cl)[C@H]1O [VANCOMYCIN] | ≤ 1 µg/mL | 2 µg/mL (≈ 1.38 µM) | ≤ 1 µg/mL | ≤ 1 µg/mL | > 128 µg/mL | 4 µg/mL (≈ 2.76 µM) | 1 to 2 µg/mL (≈ 0.69 to 1.38 µM) | > 128 µg/mL | ≤ 1 µg/mL | ≤ 1 µg/mL | ≤ 1 µg/mL | ≤ 1 µg/mL | > 128 µg/mL | 2 µg/mL (≈ 1.38 µM) | ≤ 1 µg/mL | > 128 µg/mL | > 128 µg/mL | 2 µg/mL (≈ 1.38 µM) | 1 µg/mL (≈ 0.69 µM) | 1 to 2 µg/mL (≈ 0.69 to 1.38 µM) | Activity [40]: Active; MBC [39]: ≤ 1 µg/mL
